{"source": "paper PMC11210309", "about": "(Science Advances, 2021)", "key": {"[1]": {"tested_on": "Notch signaling", "assay": "Western blot of cleaved NOTCH1 and HES1 during hIEC differentiation", "format": "cell-based, human", "conditions": "single treatment with VPA, 1 mM (Fig. 1F)"}, "[2]": {"tested_on": "β-catenin", "assay": "Western blot of β-catenin during hIEC differentiation", "format": "cell-based, human", "conditions": "differentiation of hIEC progenitors, 2 μM Wnt-C59 (Fig. 1F)", "method_in_brief": "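hIEC progenitors are kept on 1% Matrigel in DMEM/F12 with EGF, R-spondin1 and insulin. They are seeded at 1.34 × 10^5 cells/cm2 on 1% Matrigel-coated Transwell inserts with 10 μM Y-27632 until near confluence. They are then switched to DMEM/F12 with EGF (100 ng/ml), 2 μM Wnt-C59, 1 mM VPA, 2% FBS, 2% B27, 1% N2, 2 mM l-glutamine, 1% NEAA and 15 mM Hepes.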"}, "[3]": {"assay": "Apical-to-basolateral permeability", "conditions": "human"}, "[4]": {"assay": "Apical-to-basolateral permeability", "conditions": "human, Caco-2"}, "[5]": {"tested_on": "hIECs", "assay": "qPCR of intestinal marker genes in compound-treated hIECs", "format": "cell-based, human", "conditions": "compound-treated hIECs in 2D culture (Fig. 1C)"}}}
{"molecule": "CCCC(CCC)C(=O)O", "note": "[VPA, valproic acid]", "values": [{"measurement": "Notch signaling (cleaved NOTCH1 and HES1)", "setting": "[1]", "result": "notable enhancement"}]}
{"molecule": "Cc1cc(-c2ccc(CC(=O)Nc3ccc(-c4cccnc4)cc3)cc2)ccn1", "note": "[WNT C-59]", "values": [{"measurement": "Expression of β-catenin", "setting": "[2]", "result": "specifically inhibited"}]}
{"molecule": "O=C(O)Cc1ccccc1Nc1c(Cl)cccc1Cl", "note": "[diclofenac]", "values": [{"measurement": "Papp A→B at 2 h", "setting": "[3]", "result": "12.5 ± 2.65", "unit": "×10⁻⁶ cm/s"}, {"measurement": "Papp A→B at 2 h", "setting": "[4]", "result": "36.4 ± 1.13", "unit": "×10⁻⁶ cm/s"}]}
{"molecule": "CC[C@H]1OC(=O)[C@H](C)[C@@H](O[C@H]2C[C@@](C)(OC)[C@@H](O)[C@H](C)O2)[C@H](C)[C@@H](O[C@@H]2O[C@H](C)C[C@H](N(C)C)[C@H]2O)[C@](C)(O)C[C@@H](C)C(=O)[C@H](C)[C@@H](O)[C@]1(C)O", "note": "[erythromycin]", "values": [{"measurement": "Papp A→B at 2 h", "setting": "[3]", "result": "4.95 ± 0.14", "unit": "×10⁻⁶ cm/s"}, {"measurement": "Papp A→B at 2 h", "setting": "[4]", "result": "< 0.3", "unit": "×10⁻⁶ cm/s"}]}
{"molecule": "COCCc1ccc(OCC(O)CNC(C)C)cc1", "note": "(centres unmarked) [metoprolol]", "values": [{"measurement": "Papp A→B at 2 h", "setting": "[3]", "result": "13.8 ± 0.74", "unit": "×10⁻⁶ cm/s"}, {"measurement": "Papp A→B at 2 h", "setting": "[4]", "result": "35.5 ± 1", "unit": "×10⁻⁶ cm/s"}]}
{"molecule": "CC(C)NCC(O)COc1cccc2ccccc12", "note": "(centres unmarked) [propranolol]", "values": [{"measurement": "Papp A→B at 2 h", "setting": "[3]", "result": "13.1 ± 1.25", "unit": "×10⁻⁶ cm/s"}, {"measurement": "Papp A→B at 2 h", "setting": "[4]", "result": "29.1 ± 0.97", "unit": "×10⁻⁶ cm/s"}]}
{"molecule": "CNC(=C[N+](=O)[O-])NCCSCc1ccc(CN(C)C)o1", "note": "[ranitidine]", "values": [{"measurement": "Papp A→B at 2 h", "setting": "[3]", "result": "11.6 ± 0.92", "unit": "×10⁻⁶ cm/s"}, {"measurement": "Papp A→B at 2 h", "setting": "[4]", "result": "1.16 ± 0.09", "unit": "×10⁻⁶ cm/s"}]}
{"molecule": "Insulin: acts in the intestinal epithelium via the insulin receptor; component of hIEC medium 1", "values": [{"measurement": "Differentiation into absorptive cells (VIL1 and ANPEP expression)", "setting": "[5]", "result": "specifically increased"}]}
{"molecule": "R-spondin 1: an agonist of Wnt signaling (protein, UniProt Q2MKA7 21-263, looked up) R-spondin-1: SRGIKGKRQRRISAEGSQACAKGCELCSEVNGCLKCSPKLFILLERNDIRQVGVCLPSCPPGYFDARNPDMNKCIKCKIEHCEACFSHNFCTKCKEGLYLHKGRCYPACPEGSSAANGTMECSSPAQCEMSEWSPWGPCSKKQQLCGFRRGSEERTRRVLHAPVGDHAACSDTKETRRCTVRRVPCPEGQKRRKGGQGRRENANRNLARKESKEAGAGSRRRKGQQQQQQQGTVGPLTSAGPA", "values": [{"measurement": "Expression of markers of major intestinal cell types (ISCs, enterocytes, secretory lineage cells)", "setting": "[5]", "result": "induced"}]}
